Source: PubChem (several laboratories)
Shown are actives, neighbours in structure and some others; about 2.4% of the full set was active somewhere.
Autophagy mod: autophagy modulation, high-content screen. MEF GFP-LC3 puncta imaging; test concentration mostly 10 µM. calls only at 10 µM (by protocol). 190,000 tested, 0.98% active;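 active = percentage of spot-positive cells more than 3 SD above its plate mean, without a fluorescence outlier flag or 80% toxicity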
MDM2 E3 inh: Mdm2 E3 ligase (human) inhibition | Q00987 | cell-based MDM2 ubiquitination luciferase reporter, 2 h; 0 = plate control, 100 = twice control, blank-subtracted | signal enhancement, % at 5 µM | 210,000 tested, 0.11% active | AID 1230;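 active = signal enhancement of 30% or more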;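 note: luminescence tracks abundance of the self-degrading MDM2-luciferase fusion protein; higher signal means inhibition of MDM2 E3 ligase activity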
Target sequence (Q00987 whole entry, looked up, the tested form may be a part): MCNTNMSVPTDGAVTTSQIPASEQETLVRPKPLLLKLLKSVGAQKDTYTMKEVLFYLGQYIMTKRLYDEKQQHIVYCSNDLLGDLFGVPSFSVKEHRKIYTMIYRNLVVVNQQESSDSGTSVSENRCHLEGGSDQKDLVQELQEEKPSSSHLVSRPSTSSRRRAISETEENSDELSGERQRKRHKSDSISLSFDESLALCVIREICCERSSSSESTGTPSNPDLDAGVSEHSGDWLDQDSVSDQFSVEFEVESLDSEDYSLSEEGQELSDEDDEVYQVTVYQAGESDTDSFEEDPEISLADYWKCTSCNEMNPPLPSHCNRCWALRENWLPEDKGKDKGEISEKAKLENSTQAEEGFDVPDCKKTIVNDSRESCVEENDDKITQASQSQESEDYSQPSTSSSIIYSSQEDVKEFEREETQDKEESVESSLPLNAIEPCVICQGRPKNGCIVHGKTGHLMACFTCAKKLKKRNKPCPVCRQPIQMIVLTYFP
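Assay system: stable mammalian line carrying autodegrading MDM2–luciferase fusion reporter; amount: 2000 cells seeded into each well; buffer or medium: DMEM; benchmarks: plate control and blank wells; signal: luciferase luminescence; timing: 2 h compound exposure at 37 °C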
L929 necroptosis: blocks zVAD induced death of L929 cells. 220,000 tested, 0.38% active. viability rescue, % at 10 µM. L929 zVAD necroptosis rescue, ATP luminescence, 24 h; with zVAD 60 µM. AID 1377;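 active = activation, scaled between plate controls, above about 75%, limit read from the data; inactive = activation under that limit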
Hck-Nef inh: human Hck-Nef kinase inhibition; P08631; inhibition, % at 20 µM; 220,000 tested, 0.68% active; AID 463187; Recombinant Hck-YEEI plus Nef, Z-Lyte FRET kinase assay;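 active = Hck-Nef kinase inhibition above about 50%, limit read from the data; inactive = inhibition below that limit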
TNF necrop inh: TNF-alpha cell death inhibition in Jurkat FADD-/- cells | Jurkat FADD-/- TNF necroptosis rescue, ATP luminescence, 24 h; 0 = TNF only, 100 = no-TNF cells | activation (protection from cell death), % at 10 µM | 220,000 tested, 0.068% active | AID 463075;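 active = activation, meaning protection from cell death, of at least 50% relative to plate controls; inactive = activation below 50%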;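 note: necroptosis triggered by 40 ng/mL TNF-alpha added together with compound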
Dynein cargo inh: dynein cargo transport inhibition | 3617.4 mouse cells, GR-EGFP nuclear translocation imaging; test concentration mostly 20 µM; stimulated with dexamethasone, 1 µM; hits give low values | z-score, hits read low | 220,000 tested, 0.47% active | AID 1381;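 active = plate z-score of nuclear minus cytoplasmic receptor signal below a set negative limit, without overly bright fluorescence or cell loss, cut at about -3.5 in these data, passing the limit was not always enough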;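 note: z-score of nuclear minus cytoplasmic ring GR-EGFP intensity difference per well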
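Also added – dexamethasone, 1.0 µM final · Buffer or medium – tet-free, stripped-serum medium · Schedule – induction 48 h, compound 1 h, agonist 30 min · Detection – formaldehyde fixation, Hoechst nuclear stain, 10x automated fluorescence imaging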
Hck Nef conf: Hck-Nef kinase inhibition, confirmation; calls only at 10 µM; shares compounds with Hck-Nef inh; 1,300 tested, 28% active; Recombinant Hck-YEEI:Nef, Z-Lyte FRET kinase assay;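 active = average inhibition of at least 50%, with Z-scores no higher than 3 in both the phospho-tyrosine peptide and fluorescence counterscreens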
Hits are given with their value; n = inactive; x = not tested or not shown; + = active, no number.

SMILES	Autophagy mod	MDM2 E3 inh	L929 necroptosis	Hck-Nef inh	TNF necrop inh	Dynein cargo inh	others
COc1ccc(/C=N/NC(=O)COc2cccc3cccnc23)cc1OC	n	n	n	54.2	n	n	Hck Nef conf=n
Cc1ccc(Oc2ccc3c(c2)C(=O)N(c2ccc(S(=O)(=O)Nc4nccs4)cc2)C3=O)cc1	n	n	n	n	n	n
CCSc1nnc(NC(=O)Cn2cnc3c2c(=O)n(C)c(=O)n3C)s1	n	n	n	n	n	n
O=c1c2c(-c3ccccc3)csc2nc2c3ccccc3c(NCCN3CCOCC3)nn12	+	n	n	n	n	n
Cc1oc2c(c(=O)c1C)C(=O)CC(c1ccccc1)C2 (configuration not stated)	n	n	n	n	n	n
Cc1ccc(S(=O)(=O)/N=C(\CN2CCOCC2)N2CCCC2)cc1	n	n	n	n	n	n
COc1ccccc1CN1C(=S)SC(C)(C)C1NO (configuration not stated)	n	n	n	n	n	n
Oc1cc2c(cc1C(c1ccc(Cl)c(Cl)c1)N1CCCC1)OCO2 (configuration not stated)	n	n	n	70.0	n	n	Hck Nef conf=n
CCN1C(=O)CSc2ccc(C(=O)NCc3ccc(OC)cc3)cc21	n	n	n	n	n	n
O=c1cc(CCl)nc2sc3ccccc3n12	n	n	n	60.6	n	n	Hck Nef conf=n
Cc1ccc(OCC(=O)Nc2ccc(-c3nc4ncccc4o3)cc2)c(C)c1	n	n	n	105.6	n	n	Hck Nef conf=n
CCOC(=O)C1CCCN(c2cc(=O)n(C3CCCCC3)c(=O)[nH]2)C1 (configuration not stated)	n	n	n	n	n	n
COc1ccc(C2C(C#N)=C(C)NC3=C2C(=O)CC(C)(C)C3)cc1 (configuration not stated)	n	n	n	n	n	n
CC(=O)c1cccc(NC(=O)C2CC(=O)N(CCc3ccccc3)C2)c1 (configuration not stated)	n	n	n	n	n	n
CCOC(=O)c1ccc(NC(=O)CN2C(=O)C3C4C=CC(C4)C3C2=O)cc1 (configuration not stated)	n	n	n	n	n	n
COc1ccc(NS(=O)(=O)c2cc(NC(=O)/C=C/c3ccccc3OC)ccc2N2CCCCC2)cc1	n	n	n	n	n	n
O=C(NCCCN1CCOCC1)c1cc(-c2cccs2)on1	n	n	n	n	n	n
Cc1cc(=O)[nH]c(/N=C(\N)Nc2ccc(Oc3ccccc3)cc2)n1	x	x	n	51.6	n	n	Hck Nef conf=n
O=C(Nc1nc2ccc(S(=O)(=O)N3CCCC3)cc2s1)c1ccccn1	n	n	n	56.9	n	n	Hck Nef conf=n
O=C(Nc1cccc(Oc2ccc(C(=O)O)c(C(=O)O)c2)c1)c1ccc(-c2ccccc2)cc1	x	n	n	66.2	n	n	Hck Nef conf=n
O=S(=O)(NCc1ccco1)c1ccccc1Br	x	n	n	n	n	n
CC(C)c1ccc(NC(=O)c2snc3ccc(Cl)cc23)cc1	n	x	n	n	n	n
CC(/C=C1\SC(=S)N(NC(=O)c2ccccc2C)C1=O)=C\c1ccccc1	n	n	n	n	n	n
CC(=O)COc1nc2c(c(-c3ccco3)c1C#N)CCc1ccccc1-2	x	n	n	56.0	n	n	Hck Nef conf=n
COc1ccc(-c2csc(NC(=S)NC(=O)/C=C/c3ccco3)n2)cc1Br	x	n	n	78.4	n	n	Hck Nef conf=n
SMILES	Autophagy mod	MDM2 E3 inh	L929 necroptosis	Hck-Nef inh	TNF necrop inh	Dynein cargo inh	others
Cc1nn(CCc2nn[nH]n2)c2nc(-c3ccc(C4CCCCC4)cc3)cc(C(F)(F)F)c12	n	n	n	71.0	n	n	Hck Nef conf=+
O=C(NC(=S)Nc1ccc(-c2nc3ncccc3o2)cc1)c1ccccc1F	n	x	n	52.3	n	n	Hck Nef conf=n
Cc1ccc(NC(=O)CSc2nc3ccccc3c(=O)n2CCCN2CCCCC2)cc1C	+	n	n	n	n	n
CCN(CC)c1ccc(/C=N/Nc2nc3ccccc3[nH]2)cc1	+	n	n	n	n	n
C=C1CCN(C(C)C(=O)OC)S(=O)(=O)c2ccccc21 (configuration not stated)	x	n	n	n	n	n
Cc1onc(-c2ccccc2)c1CNS(=O)(=O)c1ccccc1[N+](=O)[O-]	x	n	n	n	n	n
